Source: ChEMBL document CHEMBL1821639, “Exploring Left-Hand-Side substitutions in the benzoxazinone series of 4-amino-piperidine bacterial type IIa topoisomerase inhibitors” (Bioorg Med Chem Lett, 2011)
≈ marks a conversion by molar mass, not a printed value.

Tests used:
Haemophilus influenzae = assay: Antibacterial activity against Haemophilus influenzae after 24 hrs by CLSI method; assay type: functional
How it was run: (§1)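 Broth dilution per CLSI; compounds in DMSO, 10 doubling dilutions. Organisms grown overnight on agar, suspended in suitable liquid medium to 0.5 McFarland, then diluted 1 in 10 for final inoculum.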

Staphylococcus aureus = assay: Antibacterial activity against Staphylococcus aureus after 24 hrs by CLSI method; assay type: functional; how it was run: as §1
Streptococcus pneumoniae = assay: Antibacterial activity against Streptococcus pneumoniae after 24 hrs by CLSI method; assay type: functional; how it was run: as §1
Escherichia coli [1] = assay: Antibacterial activity against TolC-deficient Escherichia coli after 24 hrs by CLSI method; assay type: functional; how it was run: as §1
Streptococcus pyogenes = assay: Antibacterial activity against Streptococcus pyogenes after 24 hrs by CLSI method; assay type: functional; how it was run: as §1
Pseudomonas aeruginosa = assay: Antibacterial activity against Pseudomonas aeruginosa after 24 hrs by CLSI method; assay type: functional; how it was run: as §1
Escherichia coli [2] = assay: Antibacterial activity against Escherichia coli after 24 hrs by CLSI method; assay type: functional; how it was run: as §1
Moraxella catarrhalis = assay: Antibacterial activity against Moraxella catarrhalis after 24 hrs by CLSI method; assay type: functional; how it was run: as §1
[3] = Lipophilicity, log D of the compound by shake flask method using LC-MS analysis; assay type: physicochemical; conditions: octanol/water
How it was run: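 Shake-flask partitioning, experimental, with LC–MS quantitation.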

[4] = Inhibition of Escherichia coli DNA gyrase supercoiling activity
[5] = Inhibition of ParC in reconstituted Escherichia coli ParC/ParE assessed as ParE ATPase activity after 24 hrs by ammonium molybdate/malachite green method
Klebsiella pneumoniae = assay: Antibacterial activity against Klebsiella pneumoniae after 24 hrs by CLSI method; assay type: functional; how it was run: as §1

Compound `O=C1COc2ccc(CNC3CCN(CCN4C(=O)COc5ccc([N+](=O)[O-])cc54)CC3)nc2N1` has an MIC (Haemophilus influenzae) of 0.1 µM (≈ 0.0482 µg/mL), an MIC (Staphylococcus aureus) of 0.3 µM (≈ 0.145 µg/mL) and an MIC (Streptococcus pneumoniae) of 0.5 µM (≈ 0.241 µg/mL). For the same compound, the MIC (Escherichia coli [1]) was less than 0.02 µM, the MIC (Streptococcus pyogenes) was 0.3 µM (≈ 0.145 µg/mL) and the MIC (Pseudomonas aeruginosa) was 5.9 µM (≈ 2.85 µg/mL). It also gave an MIC (Escherichia coli [2]) of 0.5 µM (≈ 0.241 µg/mL).
Work on `CCS(=O)(=O)c1ccc2c(c1)N(CCN1CCC(NCc3ccc4c(n3)NC(=O)CO4)CC1)C(=O)CO2` yielded an MIC (Moraxella catarrhalis) of 7.6 µM (≈ 4.03 µg/mL), an MIC (Haemophilus influenzae) of 7.6 µM (≈ 4.03 µg/mL) and an MIC (Staphylococcus aureus) greater than 15.1 µM. For the same compound, the MIC (Streptococcus pneumoniae) was greater than 15.1 µM, the MIC (Escherichia coli [1]) was 1.9 µM (≈ 1.01 µg/mL) and the logD [3] was -0.1. For the same compound, the MIC (Streptococcus pyogenes) was 15.1 µM (≈ 8 µg/mL), the MIC (Pseudomonas aeruginosa) was greater than 15.1 µM and the MIC (Escherichia coli [2]) was greater than 15.1 µM.
Work on `O=C1COc2ccc(CNC3CCN(CCN4C(=O)COc5ccc(OC(F)(F)F)cc54)CC3)nc2N1` yielded an MIC (Moraxella catarrhalis) of 0.1 µM (≈ 0.0521 µg/mL), an MIC (Haemophilus influenzae) of 0.1 µM (≈ 0.0521 µg/mL) and an MIC (Staphylococcus aureus) of 1 µM (≈ 0.521 µg/mL). The MIC (Streptococcus pneumoniae) was 1 µM (≈ 0.521 µg/mL), the MIC (Escherichia coli [1]) was 0.1 µM (≈ 0.0521 µg/mL) and the logD [3] was 1.8. It also gave an MIC (Streptococcus pyogenes) of 1 µM (≈ 0.521 µg/mL), an MIC (Pseudomonas aeruginosa) of 15.3 µM (≈ 7.98 µg/mL) and an MIC (Escherichia coli [2]) of 3.8 µM (≈ 1.98 µg/mL).
`CC(=O)c1ccc2c(c1)N(CCN1CCC(NCc3ccc4c(n3)NC(=O)CO4)CC1)C(=O)CO2` showed an MIC (Moraxella catarrhalis) of 0.3 µM (≈ 0.144 µg/mL), an MIC (Haemophilus influenzae) of 0.3 µM (≈ 0.144 µg/mL) and an MIC (Staphylococcus aureus) of 1 µM (≈ 0.48 µg/mL). For the same compound, the MIC (Streptococcus pneumoniae) was 2.1 µM (≈ 1.01 µg/mL), the MIC (Escherichia coli [1]) was 0.1 µM (≈ 0.048 µg/mL) and the logD [3] was 0.4. It also gave an MIC (Streptococcus pyogenes) of 1 µM (≈ 0.48 µg/mL), an MIC (Pseudomonas aeruginosa) of 16.7 µM (≈ 8.01 µg/mL) and an MIC (Escherichia coli [2]) of 2.1 µM (≈ 1.01 µg/mL).
For `N#Cc1ccc2c(c1)N(CCN1CCC(NCc3ccc4c(n3)NC(=O)CO4)CC1)C(=O)CO2`, the MIC (Haemophilus influenzae) was 0.1 µM (≈ 0.0463 µg/mL), the MIC (Staphylococcus aureus) was 0.3 µM (≈ 0.139 µg/mL) and the IC50 [4] was 0.0032 µM. The MIC (Streptococcus pneumoniae) was 0.8 µM (≈ 0.37 µg/mL), the MIC (Escherichia coli [1]) was less than 0.02 µM and the logD [3] was 0.2. The MIC (Streptococcus pyogenes) was 0.3 µM (≈ 0.139 µg/mL), the IC50 [5] was 0.036 µM and the MIC (Pseudomonas aeruginosa) was 3.8 µM (≈ 1.76 µg/mL). It also gave an MIC (Escherichia coli [2]) of 0.5 µM (≈ 0.231 µg/mL) and an MIC (Klebsiella pneumoniae) of 4.3 µM (≈ 1.99 µg/mL).
In the case of `O=C1COc2ccc(CNC3CCN(CCN4C(=O)COc5ccc(Cl)cc54)CC3)nc2N1`, the MIC (Moraxella catarrhalis) is reported as 0.1 µM (≈ 0.0472 µg/mL), the MIC (Haemophilus influenzae) is reported as 0.1 µM (≈ 0.0472 µg/mL) and the MIC (Staphylococcus aureus) is reported as 0.3 µM (≈ 0.142 µg/mL). It also gave an MIC (Streptococcus pneumoniae) of 0.5 µM (≈ 0.236 µg/mL), an MIC (Escherichia coli [1]) of less than 0.02 µM and a logD [3] of 1.3. The MIC (Streptococcus pyogenes) was 0.5 µM (≈ 0.236 µg/mL), the IC50 [5] was 0.023 µM and the MIC (Pseudomonas aeruginosa) was 4.2 µM (≈ 1.98 µg/mL). The MIC (Escherichia coli [2]) was 0.5 µM (≈ 0.236 µg/mL).
`O=C1COc2ccc(CNC3CCN(CCN4C(=O)COc5ccc(F)cc54)CC3)nc2N1` gave an MIC (Haemophilus influenzae) of 0.1 µM (≈ 0.0455 µg/mL), an MIC (Staphylococcus aureus) of 0.6 µM (≈ 0.273 µg/mL) and an MIC (Streptococcus pneumoniae) of 1.1 µM (≈ 0.501 µg/mL). It also gave an MIC (Escherichia coli [1]) of 0.1 µM (≈ 0.0455 µg/mL), a logD [3] of 0.9 and an MIC (Streptococcus pyogenes) of 0.5 µM (≈ 0.228 µg/mL). The MIC (Pseudomonas aeruginosa) was 6.2 µM (≈ 2.82 µg/mL) and the MIC (Escherichia coli [2]) was 0.6 µM (≈ 0.273 µg/mL).
Compound `COc1ccc2c(c1)N(CCN1CCC(NCc3ccc4c(n3)NC(=O)CO4)CC1)C(=O)CO2` has an MIC (Moraxella catarrhalis) of 0.1 µM (≈ 0.0468 µg/mL), an MIC (Haemophilus influenzae) of 0.1 µM (≈ 0.0468 µg/mL) and an MIC (Staphylococcus aureus) of 0.3 µM (≈ 0.14 µg/mL). For the same compound, the IC50 [4] was 0.005 µM, the MIC (Streptococcus pneumoniae) was 1.1 µM (≈ 0.514 µg/mL) and the MIC (Escherichia coli [1]) was 0.1 µM (≈ 0.0468 µg/mL). For the same compound, the logD [3] was 0.9, the MIC (Pseudomonas aeruginosa) was 8.6 µM (≈ 4.02 µg/mL) and the MIC (Escherichia coli [2]) was 0.5 µM (≈ 0.234 µg/mL).
For `O=C1COc2ccc(CNC3CCN(CCN4C(=O)COc5ccc(-c6ccco6)cc54)CC3)nc2N1`, the MIC (Moraxella catarrhalis) was 0.06 µM (≈ 0.0302 µg/mL), the MIC (Haemophilus influenzae) was 0.3 µM (≈ 0.151 µg/mL) and the MIC (Staphylococcus aureus) was 0.5 µM (≈ 0.252 µg/mL). It also gave an MIC (Streptococcus pneumoniae) of 0.5 µM (≈ 0.252 µg/mL), an MIC (Escherichia coli [1]) of 0.06 µM (≈ 0.0302 µg/mL) and a logD [3] of 2.2. For the same compound, the MIC (Streptococcus pyogenes) was 2 µM (≈ 1.01 µg/mL), the IC50 [5] was 0.018 µM and the MIC (Pseudomonas aeruginosa) was 15.9 µM (≈ 8.01 µg/mL). For the same compound, the MIC (Escherichia coli [2]) was 2 µM (≈ 1.01 µg/mL) and the MIC (Klebsiella pneumoniae) was 15.9 µM (≈ 8.01 µg/mL).
